Assay results from ChEMBL document CHEMBL4431339, “1,2,3-Triazoles as Amide Bioisosteres: Discovery of a New Class of Potent HIV-1 Vif Antagonists” (J Med Chem, 2016).
Calls of active or inactive are those of the source. Unless noted, no cut-off for these calls is given here.

How the values were obtained:
[1] = molecular target: Virion infectivity factor (Human immunodeficiency virus type 1 group M subtype B (isolate NY5)(HIV-1)) (UniProt P12504); experiment: Antagonist activity against HIV-1 Vif in human MT4 cells assessed as inhibition of viral infection at 50 uM measured after 16 hrs by cell-based assay; settings: Human immunodeficiency virus 1
Chain of Virion infectivity factor (Human immunodeficiency virus type 1 group M subtype B (isolate NY5)(HIV-1)) (P12504 whole entry): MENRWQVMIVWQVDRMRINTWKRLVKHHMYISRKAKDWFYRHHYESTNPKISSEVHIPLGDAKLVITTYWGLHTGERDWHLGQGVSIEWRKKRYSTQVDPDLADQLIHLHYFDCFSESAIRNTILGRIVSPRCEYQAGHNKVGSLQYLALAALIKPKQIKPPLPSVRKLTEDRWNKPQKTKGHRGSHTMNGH
Procedure, shortened: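 Antiviral activity was measured against wild-type HIV-1 in permissive MT-4 cells as a Vif-specificity counter-screen. RN-18 was the positive control, and cells cultured without inhibitor were the negative control. "No activity" means no inhibition at 50 µM.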

[2] = molecular target: Virion infectivity factor (Human immunodeficiency virus type 1 group M subtype B (isolate NY5)(HIV-1)) (UniProt P12504); experiment: Antagonist activity against HIV-1 GFP-tagged Vif in human HEK293FT cells co-expressing HA-tagged A3G assessed as downregulation of Vif expression expression at 50 uM measured after 16 hrs by immunoblotting method; assay type: cell-based; settings: Human immunodeficiency virus 1
Procedure, shortened: (§1)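 HEK293FT cells co-expressing HA-tagged A3G and either GFP-tagged Vif or Vif were incubated with or without compound (50 µM) for 16 h. Cell extracts were immunoblotted with anti-HA (A3G), anti-GFP (Vif) and anti-GAPDH antibodies. Untreated cells served as the comparison, and choline chloride was included as a negative control in the triazole series.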

[3] = molecular target: Virion infectivity factor (Human immunodeficiency virus type 1 group M subtype B (isolate NY5)(HIV-1)) (UniProt P12504); experiment: Antagonist activity against HIV-1 GFP-tagged Vif in human HEK293FT cells co-expressing HA-tagged A3G assessed as upregulation of A3G levels at 50 uM measured after 16 hrs by immunoblotting method; assay type: cell-based; settings: Human immunodeficiency virus 1; procedure, shortened: as §1
HeLa = experiment: Cytotoxicity against human HeLa cells at 50 uM measured after 16 hrs by MTS assay relative to DMSO control; assay type: cell-based
[4] = molecular target: Virion infectivity factor (Human immunodeficiency virus type 1 group M subtype B (isolate NY5)(HIV-1)) (UniProt P12504); experiment: Antagonist activity against HIV-1 Vif in human H9 cells expressing A3G assessed as inhibition of viral replication by reverse transcriptase assay relative to vehicle-treated control; assay type: cell-based; settings: Human immunodeficiency virus 1
Procedure, shortened: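 Antiviral activity was measured against wild-type HIV-1 in non-permissive (A3G-expressing) H9 cells and reported as IC50. RN-18 was the positive control, and cells cultured without inhibitor were the negative control. Selected compounds were tested across doses, and MTS cell viability was checked in parallel at 50 µM.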

Structure (SMILES)	Activity [1]	further results
COc1ccc(S(=O)(=O)c2ccccc2-c2cn(-c3cccc(OC)c3OC)nn2)cc1	inactive	–
COc1ccccc1-n1cc(-c2ccccc2S(=O)(=O)c2ccc(C(F)(F)F)cc2)nn1	inactive	–
COc1ccc(S(=O)(=O)c2ccccc2-c2cn(-c3c(F)cccc3OC)nn2)cc1	inactive	–
COc1ccc(Sc2ccccc2-c2cn(-c3ccc(OC)cc3OC)nn2)cc1	inactive	–
COc1ccc(S(=O)(=O)c2ccccc2-c2cn(-c3ccc(OC)cc3OC)nn2)cc1	inactive	–
COc1ccc(OC)c(-n2cc(-c3ccccc3S(=O)(=O)c3ccc(C(F)(F)F)cc3)nn2)c1	inactive	–
COc1cccc(F)c1-n1cc(-c2ccccc2Sc2ccc(N)cc2)nn1	inactive	–
COc1ccccc1-n1cc(-c2ccccc2Sc2ccc(C(=O)O)cc2)nn1	inactive	–
COc1ccccc1-n1cc(-c2ccccc2S(=O)(=O)c2ccc(C(=O)O)cc2)nn1	inactive	Activity [2]: Active; Activity [3]: Active
COC(=O)c1ccc(Sc2ccccc2-c2cn(-c3c(OC)cccc3OC)nn2)cc1	inactive	Activity (HeLa): Non-Toxic; inhibition [4]: Dose-dependent effect
COc1cccc(F)c1-n1cc(-c2ccccc2S(=O)(=O)c2ccc(C(=O)O)cc2)nn1	inactive	–
COc1ccc(OC)c(-n2cc(-c3ccccc3Sc3ccc([N+](=O)[O-])cc3)nn2)c1	inactive	Activity [2]: Active; Activity (HeLa): Non-Toxic; inhibition [4]: Dose-dependent effect; Activity [3]: Active
COc1cccc(F)c1-n1cc(-c2ccccc2S(=O)(=O)c2ccc(N)cc2)nn1	inactive	–
COC(=O)c1ccc(S(=O)(=O)c2ccccc2-c2cn(-c3ccc(OC)cc3OC)nn2)cc1	inactive	–
COc1cccc(F)c1-n1cc(-c2ccccc2Sc2ccc(C(=O)O)cc2)nn1	inactive	–
COc1cccc(F)c1-n1cc(-c2ccccc2S(=O)(=O)c2ccc([N+](=O)[O-])cc2)nn1	inactive	–
COc1cccc(-n2cc(-c3ccccc3S(=O)(=O)c3ccc([N+](=O)[O-])cc3)nn2)c1OC	inactive	–
COC(=O)c1ccc(Sc2ccccc2-c2cn(-c3c(F)cccc3OC)nn2)cc1	inactive	–
COc1cccc(OC)c1-n1cc(-c2ccccc2S(=O)(=O)c2ccc([N+](=O)[O-])cc2)nn1	inactive	–
COc1ccc(S(=O)(=O)c2ccccc2-c2cn(-c3c(OC)cccc3OC)nn2)cc1	inactive	–
COc1ccc(Sc2ccccc2-c2cn(-c3cc(OC)ccc3OC)nn2)cc1	inactive	–
COc1ccc(-n2cc(-c3ccccc3S(=O)(=O)c3ccc(N)cc3)nn2)c(OC)c1	inactive	–
COC(=O)c1ccc(S(=O)(=O)c2ccccc2-c2cn(-c3c(F)cccc3OC)nn2)cc1	inactive	–
COc1cccc(-n2cc(-c3ccccc3Sc3ccc(N)cc3)nn2)c1OC	inactive	–

Structure (SMILES)	Activity [1]	further results
COc1ccc(-n2cc(-c3ccccc3Sc3ccc(C(=O)O)cc3)nn2)c(OC)c1	inactive	–
COc1cccc(OC)c1-n1cc(-c2ccccc2Sc2ccc(C(=O)O)cc2)nn1	inactive	–
COc1ccccc1-n1nncc1-c1ccccc1Sc1ccc([N+](=O)[O-])cc1	–	Activity [2]: Active; Activity [3]: Active
COC(=O)c1ccc(Sc2ccccc2-c2cn(-c3ccccc3OC)nn2)cc1	inactive	–
COc1cccc(-n2cc(-c3ccccc3Sc3ccc(C(F)(F)F)cc3)nn2)c1OC	inactive	–
COc1ccc(-n2cc(-c3ccccc3Sc3ccc([N+](=O)[O-])cc3)nn2)c(OC)c1	inactive	–
COc1cccc(-n2cc(-c3ccccc3S(=O)(=O)c3ccc(C(=O)O)cc3)nn2)c1OC	inactive	–
COC(=O)c1ccc(Sc2ccccc2-c2cn(-c3ccc(OC)cc3OC)nn2)cc1	inactive	Activity (HeLa): Non-Toxic; inhibition [4]: Dose-dependent effect
COC(=O)c1ccc(Sc2ccccc2-c2cn(-c3cc(OC)ccc3OC)nn2)cc1	inactive	Activity [2]: Active; Activity [3]: Active
COc1ccc(-n2cc(-c3ccccc3S(=O)(=O)c3ccc(C(F)(F)F)cc3)nn2)c(OC)c1	inactive	–
COC(=O)c1ccc(Sc2ccccc2-c2cn(-c3cccc(OC)c3OC)nn2)cc1	inactive	Activity (HeLa): Non-Toxic; inhibition [4]: Dose-dependent effect
COc1cccc(OC)c1-n1cc(-c2ccccc2S(=O)(=O)c2ccc(C(F)(F)F)cc2)nn1	inactive	–
COc1cccc(-n2cc(-c3ccccc3S(=O)(=O)c3ccc(N)cc3)nn2)c1OC	inactive	–
COc1ccc(S(=O)(=O)c2ccccc2-c2cn(-c3cc(OC)ccc3OC)nn2)cc1	inactive	–
COc1ccc(-n2cc(-c3ccccc3Sc3ccc(N)cc3)nn2)c(OC)c1	inactive	–
COc1ccc(-n2cc(-c3ccccc3S(=O)(=O)c3ccc(C(=O)O)cc3)nn2)c(OC)c1	inactive	–
COc1ccc(Sc2ccccc2-c2cn(-c3c(OC)cccc3OC)nn2)cc1	inactive	–
COc1cccc(OC)c1-n1cc(-c2ccccc2Sc2ccc([N+](=O)[O-])cc2)nn1	inactive	–
COc1cccc(OC)c1-n1cc(-c2ccccc2S(=O)(=O)c2ccc(C(=O)O)cc2)nn1	inactive	–
COc1cccc(OC)c1-n1cc(-c2ccccc2Sc2ccc(C(F)(F)F)cc2)nn1	inactive	–
COc1cccc(-n2cc(-c3ccccc3Sc3ccc(C(=O)O)cc3)nn2)c1OC	inactive	–
COc1cccc(F)c1-n1cc(-c2ccccc2S(=O)(=O)c2ccc(C(F)(F)F)cc2)nn1	inactive	–
COc1ccc(Sc2ccccc2-c2cn(-c3c(F)cccc3OC)nn2)cc1	inactive	–
COc1ccc(Sc2ccccc2-c2cn(-c3ccccc3OC)nn2)cc1	inactive	–

Structure (SMILES)	Activity [1]	further results
COC(=O)c1ccc(S(=O)(=O)c2ccccc2-c2cn(-c3cc(OC)ccc3OC)nn2)cc1	inactive	–
COc1ccccc1-n1cc(-c2ccccc2S(=O)(=O)c2ccc([N+](=O)[O-])cc2)nn1	inactive	–
COC(=O)c1ccc(S(=O)(=O)c2ccccc2-c2cn(-c3c(OC)cccc3OC)nn2)cc1	inactive	–
COc1ccc(S(=O)(=O)c2ccccc2-c2cn(-c3ccccc3OC)nn2)cc1	inactive	–
COc1cccc(OC)c1-n1cc(-c2ccccc2Sc2ccc(N)cc2)nn1	inactive	–
COc1ccc(OC)c(-n2cc(-c3ccccc3Sc3ccc(C(F)(F)F)cc3)nn2)c1	inactive	–
COc1ccccc1-n1cc(-c2ccccc2Sc2ccc(N)cc2)nn1	inactive	–
COc1ccc(-n2cc(-c3ccccc3S(=O)(=O)c3ccc([N+](=O)[O-])cc3)nn2)c(OC)c1	inactive	–
COC(=O)c1ccc(S(=O)(=O)c2ccccc2-c2cn(-c3cccc(OC)c3OC)nn2)cc1	inactive	–
COc1ccc(OC)c(-n2cc(-c3ccccc3S(=O)(=O)c3ccc(C(=O)O)cc3)nn2)c1	inactive	Activity [2]: Active; Activity [3]: Active
COc1ccc(Sc2ccccc2-c2cn(-c3cccc(OC)c3OC)nn2)cc1	inactive	–
COc1cccc(-n2cc(-c3ccccc3S(=O)(=O)c3ccc(C(F)(F)F)cc3)nn2)c1OC	inactive	–
COc1ccc(-n2cc(-c3ccccc3Sc3ccc(C(F)(F)F)cc3)nn2)c(OC)c1	inactive	–
COc1cccc(OC)c1-n1cc(-c2ccccc2S(=O)(=O)c2ccc(N)cc2)nn1	inactive	–
COc1ccc(OC)c(-n2cc(-c3ccccc3Sc3ccc(N)cc3)nn2)c1	inactive	–
COc1ccc(OC)c(-n2cc(-c3ccccc3Sc3ccc(C(=O)O)cc3)nn2)c1	inactive	–
COc1ccccc1-c1nnc(-c2ccccc2Sc2ccc([N+](=O)[O-])cc2)o1	–	Activity [2]: Active; Activity [3]: Active
COc1cccc(-n2cc(-c3ccccc3Sc3ccc([N+](=O)[O-])cc3)nn2)c1OC	inactive	Activity (HeLa): Non-Toxic; inhibition [4]: Dose-dependent effect
COc1cccc(F)c1-n1cc(-c2ccccc2Sc2ccc(C(F)(F)F)cc2)nn1	inactive	–
COc1ccc(OC)c(-n2cc(-c3ccccc3S(=O)(=O)c3ccc([N+](=O)[O-])cc3)nn2)c1	inactive	Activity (HeLa): Non-Toxic; inhibition [4]: Dose-dependent effect
COC(=O)c1ccc(S(=O)(=O)c2ccccc2-c2cn(-c3ccccc3OC)nn2)cc1	inactive	–
COc1cccc(F)c1-n1cc(-c2ccccc2Sc2ccc([N+](=O)[O-])cc2)nn1	inactive	–
COc1ccccc1-n1cc(-c2ccccc2S(=O)(=O)c2ccc(N)cc2)nn1	inactive	Activity [2]: Active; Activity [3]: Active
